TRPC4 PAM: allosteric potentiators of mouse TRPC4 channel | HEK293 TRPC4beta/mu-opioid, DAMGO EC20, Fluo-4 Ca2+ flux; hits give high values | B-score at 10 µM | Q9QUQ5 | actives 0.42% (n = 310,000);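 active = B-score of calcium response area above 5 SD of library B-scores, with initial fluorescence ratio within 5 SD of library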;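 also: B-score of integrated fluorescence ratio over time as area under calcium response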
TRPC6 inh: blocks the mouse TRPC6 cation channel; Q61143; HEK293-TRPC6, membrane potential dye, ACh-evoked depolarization; hits give low values; B-score at 10 µM; actives 1.1% (n = 310,000);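 active = B-score under library mean minus 3 SD, initial fluorescence not abnormally high, positive integrated signal ratio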;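 also: B-score derived from integrated fluorescence ratio over the kinetic read; more negative B-score means stronger inhibition of depolarization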
Target sequence (Q61143 whole entry, looked up): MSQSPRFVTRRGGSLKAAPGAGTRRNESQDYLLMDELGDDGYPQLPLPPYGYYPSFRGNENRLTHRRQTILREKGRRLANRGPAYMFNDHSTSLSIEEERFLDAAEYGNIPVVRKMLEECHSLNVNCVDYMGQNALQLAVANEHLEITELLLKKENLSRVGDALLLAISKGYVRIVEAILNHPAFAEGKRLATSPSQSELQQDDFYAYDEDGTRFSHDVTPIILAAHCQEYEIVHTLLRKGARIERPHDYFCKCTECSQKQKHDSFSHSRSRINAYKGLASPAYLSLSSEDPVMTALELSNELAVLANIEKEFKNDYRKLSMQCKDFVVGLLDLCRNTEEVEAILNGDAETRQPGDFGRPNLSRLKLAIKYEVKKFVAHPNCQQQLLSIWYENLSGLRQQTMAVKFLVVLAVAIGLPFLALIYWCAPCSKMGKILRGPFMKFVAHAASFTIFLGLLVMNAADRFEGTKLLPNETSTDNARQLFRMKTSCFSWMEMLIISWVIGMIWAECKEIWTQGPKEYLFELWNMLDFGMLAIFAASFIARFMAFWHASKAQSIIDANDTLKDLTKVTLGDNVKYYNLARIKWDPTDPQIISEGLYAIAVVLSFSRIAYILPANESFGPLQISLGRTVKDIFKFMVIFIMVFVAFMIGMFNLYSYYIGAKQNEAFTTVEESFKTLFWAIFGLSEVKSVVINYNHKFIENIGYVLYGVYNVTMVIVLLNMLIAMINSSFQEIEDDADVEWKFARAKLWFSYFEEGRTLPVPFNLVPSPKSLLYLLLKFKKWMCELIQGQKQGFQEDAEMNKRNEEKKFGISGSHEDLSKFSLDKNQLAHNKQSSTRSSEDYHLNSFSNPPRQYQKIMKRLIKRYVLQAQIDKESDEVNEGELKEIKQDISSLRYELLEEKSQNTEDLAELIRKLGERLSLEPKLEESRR
TRPC4 block: blocks the mouse TRPC4 cation channel | Q9QUQ5 | HEK293 TRPC4beta/mu-opioid, DAMGO-evoked Fluo4 calcium flux; hits give low values | B-score at 10 µM | actives 0.39% (n = 300,000);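 active = B-score over 3 SD under the library average, no early fluorescence shift, positive overall ratio signal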
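test system = HEK293 cells with stable TRPC4beta plus mu-opioid receptor expression | detection = Fluo4 Ca2+ flux fluorescence | read-out = integrated fluorescence ratio relative to baseline, converted to per-well B score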
TRPC6 activator: activates the mouse TRPC6 cation channel. HEK293-TRPC6 membrane potential dye fluorescence; hits give high values. B-score at 10 µM. actives 0.13% (n = 310,000). AID 2550;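 active = B-score of the integrated fluorescence ratio above library mean plus 3 SD, and starting fluorescence ratio within library mean plus 5 SD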;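 also: higher score means more depolarization so channel activation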
TRPC4 agonist: opens the mouse TRPC4 cation channel. actives 0.49% (n = 310,000). B-score at 10 µM. HEK293 TRPC4beta/mu-opioid, Fluo4 calcium fluorescence; hits give high values. Q9QUQ5;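 active = B-score above 5 SD of library B-scores, and initial fluorescence ratio not above library mean plus 5 SD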;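 also: positive B-score marks a calcium rise read as TRPC4 activation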
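Assay system: HEK293 stable line with TRPC4beta plus mu-opioid receptor. Times: dye 45 min RT, read 110 s. Measured by: kinetic Fluo4 calcium fluorescence. Measure: B score of integrated ratio. Controls: assay buffer as low control, maximal DAMGO as high control.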
TRPC4 spec 2: mouse TRPC4 off-target activity of TRPC6 inhibitors, second screen; actives 42% (n = 920); HEK293 TRPC4/MOR, membrane potential dye fluorescence; channel activated by saturating DAMGO dose; inhibition, % at 10 µM; shares compounds with TRPC6 inh; AID 2776;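 active = compounds whose fluorescence signal differed from control wells by over 3 SD, either direction, in both duplicate plates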
TRPC4 spec: tests whether TRPC6 inhibitors also affect mouse TRPC4. actives 61% (n = 920). AID 2777. activity change, negative = inhibition, % at 10 µM. shares compounds with TRPC6 inh. HEK293 TRPC4/mu-opioid, membrane potential fluorescence;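 active = rise or fall in signal beyond 3 SD of buffer-only wells in both replicate plates, either sign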;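 also: integrated kinetic ratio of fluorescence range over baseline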
HEK293 MPD ctr 2-1: parental HEK293 nonspecific activity of TRPC6 inhibitors, second screen; shares compounds with TRPC6 inh; actives 31% (n = 920); AID 2779; signal change vs control, % at 10 µM; parental HEK293 membrane potential dye fluorescence; maximal acetylcholine challenge after compound addition;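 active = membrane potential signal moving either way by over 3 SD of the maximum-effect control, in both duplicate plates, meaning non-specific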
HEK293 MPD ctr-1: parental HEK293 nonspecific activity of TRPC6 inhibitors; parental HEK293 membrane potential dye fluorescence; shares compounds with TRPC6 inh; AID 2780; membrane potential signal change, % at 10 µM; actives 60% (n = 920);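 active = membrane potential signal shifting up or down by more than 3 SD of buffer-only wells, on both duplicate plates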
HEK293 MPD ctr-2: counter-screen for TRPC6 modulators: effect in parental HEK293 cells. shares compounds with TRPC6 inh. membrane potential dye fluorescence. membrane potential signal change, % at 10 µM. actives 51% (n = 2,400). AID 488924;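 active = membrane potential signal moves up or down beyond 5 SD from buffer-only wells, on both duplicate plates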
HEK293 MPD ctr 2-2: second counter-screen for TRPC6 modulators: effect in parental HEK293 cells. shares compounds with TRPC6 inh. membrane potential dye fluorescence; after compound, maximal acetylcholine stimulation. inhibition, % at 10 µM. actives 14% (n = 2,400). AID 488926;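 active = membrane potential signal drops by more than 5 SD from the mean control signal, in both duplicate plates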;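 also: plate controls were acetylcholine ECmax control wells for no effect and buffer only wells for full effect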
TRPC4 ctr mod: selectivity of TRPC6 modulators against mouse TRPC4 | shares compounds with TRPC6 inh | HEK293 TRPC4/mu-opioid, membrane potential fluorescence | percent change from control (negative = decrease, positive = increase), % at 10 µM | actives 69% (n = 2,400);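 active = membrane potential signal moved up or down beyond 5 SD of buffer control wells, in both duplicate plates, actives on both sides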;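 also: plate controls were assay buffer wells for no effect and DAMGO maximal-effect wells for full effect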
TRPC4 ctr inh 2: second selectivity test of TRPC6 modulators against mouse TRPC4. HEK293 TRPC4/mu-opioid, membrane potential dye fluorescence; stimulated with maximal-effect DAMGO. actives 55% (n = 2,400). inhibition, % at 10 µM. shares compounds with TRPC6 inh;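 active = drop in membrane potential signal beyond 5 SD of the control wells in both duplicate plates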;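 also: TRPC4 counter screen for TRPC6 hits run under conditions tuned for TRPC6 not TRPC4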
TRPC6 block conf: confirmation of mouse TRPC6 inhibitors; shares compounds with TRPC6 inh; inhibition, % at 10 µM; HEK293-TRPC6, membrane potential dye, ACh-evoked depolarization; actives 43% (n = 3,300);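 active = fluorescence ratio falls more than 5 SD below the full-stimulation control mean, in both duplicate runs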;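 also: integrated fluorescence ratio of peak minus minimum over baseline after agonist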
TRPC6 act conf: confirmation of mouse TRPC6 activators; shares compounds with TRPC6 inh; HEK293-TRPC6 membrane potential dye fluorescence, FDSS; activation, % at 10 µM; actives 11% (n = 2,800);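 active = ratio signal rise beyond 5 SD above unstimulated control wells' mean, seen in both duplicate runs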;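 also: plate controls were buffer EC0 wells for no effect and acetylcholine ECmax response for full effect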
Starred values were filed as active, the others as inactive; i = inactive; x = no result shown; + = active, no number. Only some compounds are listed: those with a hit (about 2.3% of all), similar ones and a draw of the others.

SMILES	TRPC4 PAM	TRPC6 inh	TRPC4 block	TRPC6 activator	TRPC4 agonist	HEK293 MPD ctr-2	HEK293 MPD ctr 2-2	TRPC4 ctr mod	TRPC4 ctr inh 2	TRPC6 block conf	TRPC6 act conf	others
COc1ccccc1Nc1nc(N)nc(CSC(=S)N2CCCCC2C)n1 (stereo not given)	i	-7.75*	i	i	i	x	x	x	x	i	i	TRPC4 spec 2=i;TRPC4 spec=i;HEK293 MPD ctr 2-1=i;HEK293 MPD ctr-1=i
Cc1ccccc1-n1nnnc1SCC(=O)Nc1ccc(N2CCN(C)CC2)cc1	i	i	i	i	i	x	x	x	x	x	x
CC1CCc2nc3sc4c(c3c(N)c2C1)CCCC4 (stereo not given)	i	i	i	i	i	x	x	x	x	x	x
O=C(CSc1ccc(-c2ccco2)nn1)Nc1ccc(F)cc1F	i	i	i	i	i	x	x	x	x	x	x
CN(C)CCNc1nc2c(c(=O)[nH]c(=O)n2C)n1CC(O)COc1ccc(Cl)cc1 (stereo not given)	i	i	i	i	i	x	x	x	x	x	x
CCN(CC)CC#CCC(O)(c1ccccc1)C1CCCC1 (stereo not given)	i	-6.45*	i	i	i	156.5%*	99.5%*	29.5%*	i	75.0%*	x
CCOC(=O)N1CCC(N2Cc3cccc(C(=O)Nc4ccc(OCC)cc4)c3C2=O)CC1	i	i	i	i	i	x	x	x	x	x	x
CN(C)CCCNc1c2c(nc3cc(-c4cccc(F)c4)nn13)CCC2	i	-7.27*	i	i	123*	i	126.5%*	-20.5%*	51.5%*	78.5%*	i
Cc1ccccc1N1CCN(CCC(=O)Nc2ccc(F)cc2)CC1	i	i	i	i	i	x	x	x	x	x	x
O=C(COc1ccc(Cl)cc1Cl)NNC(=S)NCc1ccco1	i	-5.37*	i	i	i	i	i	i	i	i	i
O=C(/C=C1\NCC2c3ccccc3CCN2C1=O)c1ccccc1 (stereo not given)	i	-6.07*	i	i	i	171.0%*	i	13.5%*	i	72.0%*	x
COc1ccc2nc(SCC(N)=O)[nH]c2c1	i	i	i	i	i	x	x	x	x	x	x
O=C(CSc1ncccn1)N1CCN(C(=O)CSc2ncccn2)CC1	i	i	i	i	i	x	x	x	x	x	x
O=C(O)/C=C\C(=O)Nc1ccc(N2CCN(c3ccc(Cl)cc3)CC2)cc1	i	i	i	i	i	x	x	x	x	x	x
CN(C)CCOC(c1ccccc1)c1ccccc1 (tested in a mixture with another compound)	i	-5.21*	i	i	i	154.0%*	i	26.0%*	34.5%*	51.0%*	x
CCOc1cc(/C=C/C(=O)Nc2ccc(C(=O)NCCN(CC)CC)cc2)ccc1OCC(C)C	i	i	i	i	i	x	x	x	x	x	x
COc1ccc(-c2[nH]c3ccccc3c2SCCN)cc1	i	-8.68*	i	i	i	x	x	x	x	74.3%*	i	TRPC4 spec 2=45.0%*;TRPC4 spec=-16.4%*;HEK293 MPD ctr 2-1=i;HEK293 MPD ctr-1=-262.5%*
NC(=O)N/N=C/c1coc2ccc3ccccc3c2c1=O	i	-5.04*	i	i	i	-62.5%*	i	-16.0%*	i	i	i
CC(C)NC(=O)C(Cc1ccccc1)N1C(=O)c2ccccc2C1=O (stereo not given)	i	i	i	i	i	x	x	x	x	x	x
C/C(=N\Nc1nc2ccccc2[nH]1)c1ccc2c(c1)OCO2	i	-10.2*	-8*	i	i	x	x	x	x	58.5%*	i	TRPC4 spec 2=40.5%*;TRPC4 spec=-19.5%*;HEK293 MPD ctr 2-1=37.5%*;HEK293 MPD ctr-1=-346.5%*
CCN(CC)CCCNc1oc(-c2ccc(OC)c(OC)c2)nc1C#N	i	-6.38*	i	i	i	i	i	i	i	46.5%*	i
COc1ccc(C2C3=C(CC(C)(C)CC3=O)Oc3ncn(Cc4ccccc4)c(=N)c32)cc1 (stereo not given)	i	-5.44*	i	i	i	145.5%*	i	21.5%*	69.0%*	54.0%*	x
N#Cc1ccc(C2=NC(C(F)(F)F)(C(F)(F)F)c3c(n(Cc4ccco4)c(=O)[nH]c3=O)N2)cc1	i	-8.33*	i	i	i	x	x	x	x	i	i	TRPC4 spec 2=i;TRPC4 spec=-11.7%*;HEK293 MPD ctr 2-1=i;HEK293 MPD ctr-1=-128.0%*
COc1ccc(C(=O)C2CCCN(Cc3cccn3-c3nccs3)C2)cc1OC (stereo not given)	i	-5.25*	i	i	i	i	i	i	68.5%*	i	i
C=CCc1ccccc1OCC(O)CN1CCN(c2ccccc2F)CC1 (stereo not given)	i	i	i	i	i	x	x	x	x	x	x
CCOc1ccccc1C(=O)NC1CC2CCCC(C1)N2Cc1ccc(C)cc1 (stereo not given)	i	i	i	i	i	x	x	x	x	x	x
Oc1ccccc1/C=N/Nc1cc(N2CCCC2)nc(N2CCCC2)n1	i	-5.2*	i	i	i	i	i	16.0%*	i	i	x
N#C/C(=C/c1ccc(N2CCCCCC2)o1)c1ccc(F)cc1	i	i	i	i	i	x	x	x	x	x	x
O=C(N/N=C/c1cccnc1)c1ccccc1OCc1ccc(Br)cc1	i	i	i	i	i	x	x	x	x	x	x
CCNC(=O)COC(=O)C1CCN(S(=O)(=O)c2ccc3c(c2)OCCO3)CC1	i	i	i	i	i	x	x	x	x	x	x
